# ChEMBL document CHEMBL1152550, “Synthesis and structure-activity relationships of N-aryl(indol-3-yl)glyoxamides as antitumor agents” (Bioorg Med Chem, 2009)
# Tests used:
# Type in all cases: functional, cell-based
# L1210 = test: Cytotoxicity against mouse L1210 cells after 48 hrs by XTT assay; conditions: L1210, 48 h
# [1] = Cytotoxicity against human KB/HeLa cells after 48 hrs by XTT assay
# SK-OV-3 = test: Cytotoxicity against human SKOV3 cells after 48 hrs by XTT assay; conditions: SK-OV-3, 48 h
# [2] = Cell cycle arrest in human KB/HeLa cells assessed as accumulation in G2/M phase by cytometric analysis
# Summary of the method: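 HeLa/KB cells; nuclei isolated with detergent lysis, trypsin, RNA digestion and spermine chromatin stabilisation, then stained stoichiometrically with propidium iodide. Read by flow cytometry with doublet discrimination, FL2 detector collecting 564–606 nm emission; DNA histograms analysed for cell cycle phase distribution across a concentration series (dose–response).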
SMILES,IC50 (L1210),IC50 [1],IC50 (SK-OV-3),Activity [2]
O=C(Nc1cccnc1)C(=O)c1cn(Cc2ccc(F)cc2)c2ccccc12,4.69 µM,4.69 µM,4.69 µM,
O=C(C(=O)N1CCN(c2ccncc2)CC1)c1cn(Cc2ccc(F)cc2)c2ccccc12,3.96 µM,> 10 µM,> 10 µM,
CCOC(=O)c1ccc(NC(=O)C(=O)c2cn(Cc3ccc(F)cc3)c3ccccc23)cc1,3.94 µM,3.94 µM,3.94 µM,
O=C(Nc1ccncc1)C(=O)c1cn(Cc2ccc(F)cc2)c2ccccc12,0.455 µM,0.054 µM,0.455 µM,Dose-dependent effect
O=C(Nc1ccc([N+](=O)[O-])cc1)C(=O)c1cn(Cc2ccc(F)cc2)c2ccccc12,> 10 µM,> 10 µM,> 10 µM,
O=C(Nc1ccc(Br)cc1)C(=O)c1cn(Cc2ccc(F)cc2)c2ccccc12,3.88 µM,3.88 µM,3.88 µM,
O=C(Nc1ccncc1)C(=O)c1cn(Cc2ccc(Cl)cc2)c2ccccc12 [INDIBULIN],0.044 µM,0.044 µM,0.077 µM,Dose-dependent effect
O=C(Nc1ccc(F)cc1)C(=O)c1cn(Cc2ccc(F)cc2)c2ccccc12,4.48 µM,7.94 µM,> 10 µM,
N#Cc1ccc(NC(=O)C(=O)c2cn(Cc3ccc(F)cc3)c3ccccc23)cc1,> 10 µM,> 10 µM,> 10 µM,
COc1cc(NC(=O)C(=O)c2cn(Cc3ccc(F)cc3)c3ccccc23)cc(OC)c1OC,0.378 µM,0.378 µM,3.78 µM,
O=C(Nc1ccccn1)C(=O)c1cn(Cc2ccc(F)cc2)c2ccccc12,8.3 µM,> 10 µM,> 10 µM,
